21 molecules from ChEMBL document CHEMBL1795232, “Benzoxazinones as potent positive allosteric AMPA receptor modulators: part I” (Bioorg Med Chem Lett, 2011) can be followed below.

SMILES strings stand for the structures.

The species entered for assay [1] is Rattus norvegicus. Put plainly: Positive allosteric modulation at AMPA receptor in Sprague-Dawley rat embryonic hippocampal neuron assessed as concentration required to double the steady-state current induced by glutamate by patch-clamp assay. In kind it is tissue-based. The conditions noted are these: Hippocampus. The method, boiled down: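 Hippocampal neurons from E18 Sprague-Dawley rats, cultured 4-7 days, whole-cell voltage-clamped at -80 mV at room temperature. Cells were pretreated 20 s with saline or modulator by superfusion, then given 500 µM glutamate with or without modulator for 1 s. Mean plateau current at 600-900 ms was taken. EC2x is the concentration doubling the steady-state glutamate current.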
(In general: The patch-clamp technique gives a direct electrical read-out from membranes.)

The species named for assay [2] is Rattus norvegicus. As to the kind of experiment: Positive allosteric modulation at AMPA receptor in Sprague-Dawley rat adult hippocampal slice assessed as increase in field excitatory postsynaptic potential amplitude at 10 uM. It is filed as tissue-based. The conditions noted are these: Hippocampus. The method in brief:
(§1)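 Transverse hippocampal slices from adult male Sprague-Dawley rats (4-6 weeks) held on nylon net in a rapid-flow linear interface chamber. Schaffer-commissural fibers stimulated with paired pulses (200 ms interval) at 0.05 Hz. After a 20-30 min stable baseline, compound infused 30 min, then washed out with control ACSF. DMSO stocks diluted into ACSF. Read-out was percentage increase in fEPSP amplitude.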

Assay [3] is described as follows: Displacement of [3H]AMPAKINE from AMPA receptor in rat forebrain.
The species entered for assay [4] is Rattus norvegicus. Put plainly: Positive allosteric modulation at AMPA receptor in Sprague-Dawley rat adult hippocampal slice assessed as increase in field excitatory postsynaptic potential amplitude at 30 uM. In kind it is tissue-based. To be noted: Hippocampus. The method, boiled down:
as §1

The species entered for assay [5] is Rattus norvegicus. Put plainly: Positive allosteric modulation at AMPA receptor in Sprague-Dawley rat adult hippocampal slice assessed as increase in field excitatory postsynaptic potential amplitude at 1 uM. To be noted: Hippocampus. It is filed as tissue-based. The method, boiled down: as §1
For assay [6], the species on record is Rattus norvegicus. Put plainly: Positive allosteric modulation at AMPA receptor in Sprague-Dawley rat adult hippocampal slice assessed as increase in field excitatory postsynaptic potential amplitude at 3 uM. In kind it is tissue-based. The conditions noted are these: Hippocampus. The method, boiled down: as §1

Regarding `COc1ccc(C(=O)N2CCCC2=O)cc1`, the Activity in the assay listed under Rattus norvegicus [1] was above 1000 µM.

For `CCN1COc2cc3c(cc2C1=O)OC1CCCN1C3=O` (stereo unspecified), the Activity turned out to be 17% in the assay listed under Rattus norvegicus [2] and 0.2 µM in the assay listed under Rattus norvegicus [1]. This molecule registered a Ki in assay [3] of 20 µM.

As for `O=C1c2cc3c(cc2OC2CCCN12)C(=O)N1CCCC1O3` (stereo unspecified), the Activity in the assay filed under Rattus norvegicus [1] is 0.06 µM.

`C=CCN1COc2cc3c(cc2C1=O)OC1CCCN1C3=O` (stereo unspecified): the Activity in the assay filed under Rattus norvegicus [1] is 0.5 µM. Besides, affinity in assay [3] was put at a Ki of 18 µM.

`CC(C)N1COc2cc3c(cc2C1=O)OC1CCCN1C3=O` (stereo unspecified): the figures for the Activity in the assay listed under Rattus norvegicus [2] and in the assay filed under Rattus norvegicus [1] were 3% and 0.9 µM, respectively. In assay [3], this molecule came in with a Ki of 100 µM.

As to `O=C1c2cc3c(cc2OCN1C1CCCC1)C(=O)N1CCCC1O3` (stereo unspecified), in the assay filed under Rattus norvegicus [1], the Activity came out at 7 µM. The Ki in assay [3] amounted to 163 µM.

For `O=C1c2cc3c(cc2OC2CCCN12)CCCO3` (stereo unspecified), in the assay listed under Rattus norvegicus [1], the Activity was 1.1 µM.

As to `CN1COc2cc3c(cc2C1=O)OC1CCCN1C3=O` (stereo unspecified), the Activity in the assay listed under Rattus norvegicus [2] is 19%; in the assay filed under Rattus norvegicus [1], 0.1 µM. The molecule further returned a Ki in assay [3] of 18 µM.

Take `O=C1c2cc3c(cc2OC2CCCN12)OC1CCCN1C3=O` (stereo unspecified): the Activity in the assay listed under Rattus norvegicus [1] was 2.6 µM.

As to `NS(=O)(=O)c1cc2c(cc1Cl)NC(C1CC3C=CC1C3)NS2(=O)=O` (stereo unspecified), the Activity in the assay listed under Rattus norvegicus [1] worked out at 1.6 µM.

Consider `CC(C)CN1COc2cc3c(cc2C1=O)OC1CCCN1C3=O` (stereo unspecified), for which, in the assay listed under Rattus norvegicus [1], the Activity is 41 µM.

Consider `O=C1NCOc2cc3c(cc21)OC1CCCN1C3=O` (stereo unspecified), for which the Activity in the assay listed under Rattus norvegicus [1] was 5 µM; in the assay filed under Rattus norvegicus [4], 5%. Also, the affinity in assay [3], expressed as Ki, was 225 µM.

For `O=C1c2cc3c(cc2OCN1CC(F)(F)F)C(=O)N1CCCC1O3` (stereo unspecified), the Activity was found to be 0% in the assay listed under Rattus norvegicus [5] and 8.8 µM in the assay filed under Rattus norvegicus [1]. Also, the Ki in assay [3] amounted to 330 µM.

For `C#CCN1COc2cc3c(cc2C1=O)OC1CCCN1C3=O` (stereo unspecified), the Activity in the assay filed under Rattus norvegicus [1] was 0.25 µM; in the assay filed under Rattus norvegicus [6] it was 6%. Moreover, in assay [3], the Ki came to 7 µM.

Consider `O=C1c2cc3c(cc2OC2CCCN12)OCOC3` (stereo unspecified), for which, in the assay listed under Rattus norvegicus [1], the Activity was determined as 22 µM.

Turning to `CC(CNS(=O)(=O)C(C)C)c1ccc(-c2ccsc2)cc1` (stereo unspecified), the Activity in the assay listed under Rattus norvegicus [1] was found to be 0.07 µM.

In the case of `O=C1c2cc3c(cc2OCN1CCF)C(=O)N1CCCC1O3` (stereo unspecified), the Activity is 9% in the assay listed under Rattus norvegicus [2] and 0.5 µM in the assay listed under Rattus norvegicus [1]. In assay [3], the Ki worked out at 33 µM.

For `O=C1c2cc3c(cc2OC2CCCN12)OCCO3` (stereo unspecified), in the assay listed under Rattus norvegicus [1], the Activity worked out at 2.3 µM.

Regarding `O=C1c2cc3c(cc2OCN1C1CC1)C(=O)N1CCCC1O3` (stereo unspecified), the Activity in the assay listed under Rattus norvegicus [2] was determined as 10%; in the assay listed under Rattus norvegicus [1], 0.8 µM. The molecule also yielded a Ki in assay [3] of 26 µM.

Regarding `CCCN1COc2cc3c(cc2C1=O)OC1CCCN1C3=O` (stereo unspecified), the Activity in the assay filed under Rattus norvegicus [5] was 0%; in the assay filed under Rattus norvegicus [1] it was 2.5 µM. In assay [3], this molecule came in with a Ki of 70 µM.

In the case of `O=C1c2cc3c(cc2OC2CCCN12)COCO3` (stereo unspecified), the Activity in the assay listed under Rattus norvegicus [1] is 1.1 µM.

As usually defined, the Ki is a measure of affinity in units of concentration, obtained from inhibition or displacement. A high value points to weaker binding.
